Assay results published in ChEMBL document CHEMBL1123468, “Synthesis and antiviral activity of (E)-5-(2-bromovinyl)uracil and (E)-5-(2-bromovinyl)uridine” (1986).
In brackets after ≈: the same amount, converted by molar mass. Several values for one entry are separate records, joined by “and”; a condition that tells them apart may be missing. Equal entries are not always repeated.

How the values were obtained:
E6SM [1] = experiment: The concentration required to reduce the cytopathogenicity of HSV-1 (KOS) in E6SM cell culture by 50% in absence of 0 ug/mL dThd; assay type: functional; settings: Homo sapiens
Outline: (§1)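 E6SM cells infected with HSV-1 (KOS), with dThd added to the culture medium at the stated concentration. The value is the minimum concentration that reduces viral cytopathogenicity by 50%.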

E6SM [2] = experiment: The concentration required to reduce the cytopathogenicity of HSV-1 (KOS) in E6SM cell culture by 50% in presence of 0 ug/mL concentrations of 6-aminothymine; assay type: functional; settings: Homo sapiens
Outline: (§2)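 E6SM cells infected with HSV-1 (KOS), with 6-aminothymine or benzylacyclouridine added to the medium at the stated concentration. The value is the minimum concentration that reduces viral cytopathogenicity by 50%.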

E6SM [3] = experiment: The concentration required to reduce the cytopathogenicity of HSV-1 (KOS) in E6SM cell culture by 50% in presence of 0 ug/mL concentrations of benzylacyclouridine; assay type: functional; settings: Homo sapiens; outline: as §2
E6SM [4] = experiment: The compound was tested for its antiviral activity against vesicular stomatitis virus in E6SM cell culture; assay type: functional; settings: Homo sapiens
Outline: (§3)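 Virus-induced cytopathogenicity in cell culture, scored microscopically. The value is the minimum concentration that cuts viral cytopathogenicity by 50%. Normal cell morphology was also checked microscopically at up to 400 μg/mL.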

E6SM [5] = experiment: The concentration required to reduce the cytopathogenicity of HSV-1 (KOS) in E6SM cell culture by 50% in absence of Urd; assay type: functional; settings: Homo sapiens
Outline: (§4)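 E6SM cells infected with HSV-1 (KOS), with Urd or dUrd added alone or together with 6-aminothymine (50 μg/mL). The value is the minimum concentration that reduces viral cytopathogenicity by 50%.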

E6SM [6] = experiment: The concentration required to reduce the cytopathogenicity of HSV-1 (KOS) in E6SM cell culture by 50% in presence of 10 ug/mL dThd; assay type: functional; settings: Homo sapiens; outline: as §1
E6SM [7] = experiment: The concentration required to reduce the cytopathogenicity of HSV-1 (KOS) in E6SM cell culture by 50% in presence of 10 ug/mL concentrations of benzylacyclouridine; assay type: functional, Homo sapiens; outline: as §2
E6SM [8] = experiment: The concentration required to reduce the cytopathogenicity of HSV-1 (KOS) in E6SM cell culture by 50% in presence of 100 ug/ml concentrations of 6-aminothymine; assay type: functional; settings: Homo sapiens; outline: as §2
E6SM [9] = experiment: The concentration required to reduce the cytopathogenicity of HSV-1 (KOS) in E6SM cell culture by 50% in presence of 4 ug/mL concentrations of 6-aminothymine; assay type: functional; settings: Homo sapiens
Outline: (§5)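 E6SM cultures were infected with HSV-1 strain KOS. 6-Aminothymine or benzylacyclouridine was present in the medium together with the test compound. The value is the minimum concentration giving 50% reduction of viral cytopathogenicity, scored by the earlier-described cytopathogenicity inhibition procedure.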

HeLa [10] = experiment: The concentration required to reduce the cytopathogenicity of HSV-1 (KOS) in HeLa cell culture by 50% in presence of 0 ug/mL concentrations of 6-aminothymine; assay type: functional; settings: Homo sapiens
HeLa [11] = experiment: The concentration required to reduce the cytopathogenicity of HSV-1 (KOS) in HeLa cell culture by 50% in presence of 100 ug/mL concentrations of 6-aminothymine; assay type: functional; settings: Homo sapiens
M21 [12] = experiment: The compound was tested for its antiviral activity against HSV-1 (KOS) virus M-21 (GM137) cell line; assay type: functional; settings: Homo sapiens; outline: as §3
PRK = experiment: The compound was tested for its antiviral activity against HSV-1 (KOS) virus in PRK cell line; assay type: functional; settings: Oryctolagus cuniculus
Outline: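 Primary rabbit kidney cells infected with HSV-1 (KOS). The value is the minimum concentration that cuts viral cytopathogenicity by 50%. Cytotoxicity was judged as microscopically detectable alteration of cell morphology at up to 400 μg/mL.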

[13] = The concentration required to reduce the cytopathogenicity of HSV-1 (KOS) in PRK cell culture 0 ug/mL specified concentrations of 6-aminothymine; assay type: functional; settings: Oryctolagus cuniculus
[14] = The concentration required to reduce the cytopathogenicity of HSV-1 (KOS) in PRK cell culture by 50% in presence of 100 ug/mL concentrations of 6-aminothymine; assay type: functional; settings: Oryctolagus cuniculus
Outline: (§6)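 The cells were primary rabbit kidney (PRK) cultures infected with HSV-1 strain KOS, with 6-aminothymine co-present in the medium. The value is the minimum inhibitory concentration that reduces viral cytopathogenicity by 50%, using the previously described cytopathogenicity inhibition method.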

[15] = The concentration required to reduce the cytopathogenicity of HSV-1 (KOS) in PRK cell culture by 50% in presence of 20 ug/mL concentrations of 6-aminothymine; assay type: functional; settings: Oryctolagus cuniculus; outline: as §6
[16] = The concentration required to reduce the cytopathogenicity of HSV-1 (KOS) in PRK cell culture by 50% in presence of 4 ug/mL concentrations of 6-aminothymine; assay type: functional; settings: Oryctolagus cuniculus; outline: as §6
T-21 (LR) = experiment: The compound was tested for its antiviral activity against HSV-1 (KOS) virus in T-21 (LR) cell line; assay type: functional; settings: Homo sapiens; outline: as §3
HeLa [17] = experiment: The concentration required to reduce the cytopathogenicity of HSV-1 (KOS) in HeLa cell culture by 50% in presence of 4 ug/mL concentrations of 6-aminothymine; assay type: functional; settings: Homo sapiens
E6SM [18] = experiment: The compound was tested for its antiviral activity against HSV-2 (G) virus in E6SM cell culture; assay type: functional; settings: Homo sapiens; outline: as §3
E6SM [19] = experiment: The concentration required to reduce the cytopathogenicity of HSV-1 (KOS) in E6SM cell culture by 50% in presence of 1 ug/mL of Urd; assay type: functional; settings: Homo sapiens; outline: as §4
HeLa [20] = experiment: The concentration required to reduce the cytopathogenicity of HSV-1 (KOS) in HeLa cell culture by 50% in presence of 20 ug/mL concentrations of 6-aminothymine; assay type: functional; settings: Homo sapiens
E6SM [21] = experiment: The concentration required to reduce the cytopathogenicity of HSV-1 (KOS) in E6SM cell culture by 50% in absence of dThd; assay type: functional; settings: Homo sapiens; outline: as §1
E6SM [22] = experiment: The concentration required to reduce the cytopathogenicity of HSV-1 (KOS) in E6SM cell culture by 50% in presence 0 ug/mL of 50 ug/mL of 6-aminothymine; assay type: functional; settings: Homo sapiens; outline: as §2
E6SM [23] = experiment: The concentration required to reduce the cytopathogenicity of HSV-1 (KOS) in E6SM cell culture by 50% in presence of specified concentrations of 6-aminothymine; assay type: functional; settings: Homo sapiens; outline: as §5
E6SM [24] = experiment: The concentration required to reduce the cytopathogenicity of HSV-1 (KOS) in E6SM cell culture by 50% in presence of specified concentrations of benzylacyclouridine; assay type: functional, Homo sapiens; outline: as §5
HeLa [25] = experiment: The concentration required to reduce the cytopathogenicity of HSV-1 (KOS) in HeLa cell culture by 50% in presence of specified concentrations of 6-aminothymine; assay type: functional, Homo sapiens
M21 [26] = experiment: The compound was tested for its antiviral activity against HSV-1 (KOS) virus in M-21 (GM137) cell line,; assay type: functional; settings: Homo sapiens; outline: as §3
[27] = The concentration required to reduce the cytopathogenicity of HSV-1 (KOS) in PRK cell culture by 50% in presence of specified concentrations of 6-aminothymine; assay type: functional, Oryctolagus cuniculus; outline: as §6

## Oc1ncc(/C=C/Br)c(O)n1
E6SM [1]
  MIC50: 7 µg/mL (≈ 32.3 µM)
E6SM [2]
  MIC50: 7 µg/mL
E6SM [3]
  MIC50: 4 µg/mL
E6SM [4]
  MIC50: > 400 µg/mL
E6SM [5]
  MIC50: 4 µg/mL (≈ 18.4 µM)
E6SM [6]
  MIC50: 70 µg/mL
E6SM [7]
  MIC50: 4 µg/mL
E6SM [7]; Homo sapiens, read-out: MIC50
  MIC50: 4 µg/mL
E6SM [8]
  MIC50: > 400 µg/mL
E6SM [9]
  MIC50: > 400 µg/mL
HeLa [10]
  MIC50: 2 µg/mL
HeLa [11]
  MIC50: > 200 µg/mL
M21 [12]
  MIC50: 1 µg/mL (≈ 4.61 µM)
PRK
  MIC50: > 400 µg/mL
[13]
  MIC50: > 400 µg/mL
[14]
  MIC50: > 400 µg/mL
[15]
  MIC50: > 400 µg/mL
[16]
  MIC50: > 400 µg/mL
T-21 (LR)
  MIC50: 7 µg/mL (≈ 32.3 µM)
HeLa [17]
  MIC50: > 200 µg/mL
E6SM [18]
  MIC50: > 400 µg/mL
E6SM [19]
  MIC50: 2 µg/mL
HeLa [20]
  MIC50: > 200 µg/mL

## O=c1[nH]c(=O)n([C@H]2C[C@H](O)[C@@H](CO)O2)cc1/C=C/Br [BRIVUDINE]
E6SM [4]
  MIC50: > 400 µg/mL
E6SM [5]
  MIC50: 0.02 µg/mL (≈ 0.06 µM)
E6SM [21]
  MIC50: 0.02 µg/mL (≈ 0.06 µM)
E6SM [22]
  MIC50: 0.02 µg/mL (≈ 0.06 µM)
E6SM [6]
  MIC50: 0.4 µg/mL
E6SM [23]
  MIC50: 0.02 µg/mL
E6SM [24]
  MIC50: 0.02 µg/mL
E6SM [24]; Homo sapiens, read-out: MIC50
  MIC50: 0.04 µg/mL
HeLa [25]
  MIC50: 0.01 µg/mL and 0.02 µg/mL
HeLa [25]; Homo sapiens, read-out: MIC50
  MIC50: 0.01 µg/mL
M21 [26]
  MIC50: 0.02 µg/mL (≈ 0.06 µM)
PRK
  MIC50: 0.007 µg/mL (≈ 0.021 µM)
[27]
  MIC50: 0.01 µg/mL
[27]; Oryctolagus cuniculus, read-out: MIC50
  MIC50: 0.01 µg/mL
T-21 (LR)
  MIC50: 0.02 µg/mL (≈ 0.06 µM)
E6SM [18]
  MIC50: 2 µg/mL (≈ 6 µM)
E6SM [19]
  MIC50: 0.04 µg/mL
